The values below come from ChEMBL document CHEMBL1139103, “Identification of novel glycine sulfonamide antagonists for the EP1 receptor” (Bioorg Med Chem Lett, 2007).

Test [1] addresses T1, Prostaglandin E2 receptor EP1 subtype (Homo sapiens, UniProt P34995).
T1 sequence (P34995 whole entry): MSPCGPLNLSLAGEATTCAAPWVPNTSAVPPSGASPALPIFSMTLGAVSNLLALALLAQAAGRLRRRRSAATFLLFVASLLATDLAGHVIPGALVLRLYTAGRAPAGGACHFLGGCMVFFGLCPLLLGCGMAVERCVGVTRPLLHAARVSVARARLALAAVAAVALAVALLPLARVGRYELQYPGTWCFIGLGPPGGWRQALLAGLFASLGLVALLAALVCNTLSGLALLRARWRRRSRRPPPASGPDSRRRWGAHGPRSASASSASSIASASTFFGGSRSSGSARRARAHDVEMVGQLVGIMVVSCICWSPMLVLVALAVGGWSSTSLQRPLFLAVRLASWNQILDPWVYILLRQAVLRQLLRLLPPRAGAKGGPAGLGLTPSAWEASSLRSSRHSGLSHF
Put plainly: Antagonist activity at human EP1 expressed in CHOK1 cells receptor assessed as inhibition of intracellular calcium mobilization by FLIPR assay. In kind it is functional, cell-based, CHO-K1. In a few lines: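 Stable EP1- or EP3-transfected CHO-K1 whole cells loaded with calcium-sensitive dye Fluo-3; inhibition of PGE2-evoked intracellular Ca2+ mobilisation read on a fluorimetric imaging plate reader (FLIPR). IC50s converted to pKi. Means of at least two experiments unless specified.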
(In general: Calcium flux is commonly read through the fluorescence of an indicator in the cells.)

Test [2] deals with T1, Prostaglandin E2 receptor EP1 subtype. Description: Displacement of [3H]PGE2 from EP1 expressed in CHO cells. The test is classed as cell-based. In a few lines: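 Membranes from stable EP1-transfected CHO-K1 cells incubated with compound and [3H]-PGE2 (3 nM final) for 30 min at 30 °C. Bound radioactivity counted by liquid scintillation. Means of at least four experiments.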
A general note: In a radioligand displacement assay an active substance lowers the binding of a labelled ligand.

By Ki is commonly meant the dissociation constant of the complex between target and ligand, obtained from inhibition or displacement. Take `CCc1ccccc1N(CC(=O)NCCc1ccc(OC)c(OC)c1)S(=O)(=O)c1ccccc1Cl`: the Ki in test [1] is 2 µM. Same read-out and setting: as for `COc1ccc(CCNC(=O)CN(c2ccc(Br)cc2)S(=O)(=O)c2ccc(C)cc2)cc1OC`, the figure is over 3.8 µM.

With `CCc1ccccc1N(CC(=O)NCc1cccc(OC)c1)S(=O)(=O)c1ccc(C)cc1`, the Ki in test [1] is 0.138 µM; in test [2], 0.0794 µM. On to `COc1ccc(CCNC(=O)CN(c2ccc(F)cc2)S(=O)(=O)c2ccc(C)cc2)cc1OC`, for which the Ki in test [1] was over 1.58 µM. Same read-out and setting: the value for `COc1ccc(CCNC(=O)CN(c2ccccc2C)S(=O)(=O)c2ccccc2)cc1OC` was 0.741 µM; that for `CCc1ccccc1N(CC(=O)NCCc1ccc(OC)c(OC)c1)S(=O)(=O)c1ccc(C(F)(F)F)cc1` was 0.0191 µM.

Take `CCc1ccccc1N(CC(=O)NCc1cccc(Cl)c1)S(=O)(=O)c1ccc(C)cc1`: the inhibition constant (Ki) is 1.41 µM in test [1] and 0.251 µM in test [2]. As for `CCc1ccccc1N(CC(=O)NCCc1ccc(OC)c(OC)c1)S(=O)(=O)c1cccc(C)c1`, the Ki in test [1] was 1.66 µM. On to `CCc1ccccc1N(CC(=O)NCCc1ccc(OC)c(OC)c1)S(=O)(=O)c1ccc(OC(F)(F)F)cc1`, for which the Ki in test [1] was 0.0692 µM. On to `CCn1nccc1N(CC(=O)NCc1ccc(Cl)cc1)S(=O)(=O)c1ccc(C)cc1`, for which the Ki was 0.0724 µM in test [1] and 0.158 µM in test [2].

In the case of `CCc1ccccc1N(CC(=O)NCc1ccccc1OC)S(=O)(=O)c1ccc(C)cc1`, in test [1], the Ki was 1.07 µM. `CCc1ccccc1N(CC(=O)NCc1ccc(C(F)(F)F)cc1)S(=O)(=O)c1ccc(C)cc1`: the Ki in test [1] was 0.209 µM. For `CCc1ccccc1N(CC(=O)NCCc1ccc(OC)c(OC)c1)S(=O)(=O)c1ccccc1C`, in test [1], the Ki is 0.166 µM. In the case of `CCc1ccccc1N(CC(=O)NCc1cccc(OC(F)(F)F)c1)S(=O)(=O)c1ccc(C)cc1`, in test [1], the Ki is 0.427 µM. As for `COc1ccc(N(CC(=O)NCCc2ccc(OC)c(OC)c2)S(=O)(=O)c2ccc(C)cc2)cc1`, the Ki in test [1] was over 1.58 µM. For the compound `Cc1ccc(S(=O)(=O)N(CC(=O)NCc2ccc(Cl)cc2)c2ccnn2C)cc1`, the Ki in test [1] was 0.589 µM; in test [2], 0.398 µM. Regarding `COc1ccc(CCNC(=O)CN(c2ccccc2C)S(=O)(=O)c2ccc(C)cc2)c(F)c1OC`, the Ki in test [1] was 0.0661 µM. For `COc1ccc(CCNC(=O)CN(c2cccc(C)c2C)S(=O)(=O)c2ccc(C)cc2)cc1OC`, the Ki in test [1] was 0.0129 µM. For `Cc1ccc(S(=O)(=O)N(CC(=O)NCc2ccc(Cl)cc2)c2cccc(C)n2)cc1`, the Ki in test [1] was over 1.45 µM; in test [2], over 1 µM.

`COc1ccc(CCNC(=O)CN(c2cccc(C(F)(F)F)c2)S(=O)(=O)c2ccc(C)cc2)cc1OC`: the inhibitory constant (Ki) in test [1] was 0.0309 µM. The same measure, in the same setting: as for `CCc1ccccc1N(CC(=O)NCCc1ccc(OC)c(OC)c1)S(=O)(=O)c1ccccc1C#N`, the figure is over 3.16 µM; as for `COc1ccc(CCNC(=O)CN(c2ccccc2C)S(=O)(=O)c2ccc(C)cc2)cc1`, 0.17 µM; as for `COc1ccc(CCNC(=O)CN(c2ccc(C)cc2)S(=O)(=O)c2ccc(C)cc2)cc1OC`, over 1.12 µM. For the compound `CCc1ccccc1N(CC(=O)NCCc1ccc(OC)c(OC)c1)S(=O)(=O)c1cccc(C#N)c1`, the Ki in test [1] was 0.24 µM. On to `CCc1ccccc1N(CC(=O)NCCc1ccc(OC)c(OC)c1)S(=O)(=O)c1cccc(OC(F)(F)F)c1`, for which the Ki in test [1] is 0.708 µM. `CCc1ccccc1N(CC(=O)NCc1ccc(Br)cc1)S(=O)(=O)c1ccc(C)cc1`: the Ki in test [1] is 0.0229 µM. With `CCc1ccccc1N(CC(=O)NCCc1ccc(OC)c(OC)c1)S(=O)(=O)c1ccc(OC)cc1`, in test [1], the Ki was 0.17 µM.

Consider `COc1ccc(CCNC(=O)CN(c2ccccc2C)S(=O)(=O)c2ccc(C)cc2)cc1OC`, for which the Ki in test [1] was 0.0389 µM. For `CCc1ccccc1N(CC(=O)NCc1ccccc1F)S(=O)(=O)c1ccc(C)cc1`, the Ki in test [1] was 0.135 µM. Consider `COc1ccc(CCNC(=O)CN(c2ccc(Cl)cc2)S(=O)(=O)c2ccc(C)cc2)cc1OC`, for which the Ki in test [1] is 1.29 µM. With `COc1ccc(CCNC(=O)CN(c2cccc(Br)c2)S(=O)(=O)c2ccc(C)cc2)cc1OC`, in test [1], the Ki is 0.0347 µM. Turning to `CCc1ccccc1N(CC(=O)NCc1ccccc1)S(=O)(=O)c1ccc(C)cc1`, the Ki in test [1] was 0.224 µM; in test [2], 0.0631 µM. For `Cc1ccc(S(=O)(=O)N(CC(=O)NCCc2cccc(O)c2)c2ccccc2C)cc1`, the Ki in test [1] is 0.204 µM. As for `Cc1ccc(S(=O)(=O)N(CC(=O)NCCc2ccc(Cl)cc2)c2ccccc2C)cc1`, the Ki in test [1] is 0.661 µM. `COc1ccc(CCNC(=O)CN(c2cccc(Cl)c2)S(=O)(=O)c2ccc(C)cc2)cc1OC`: in test [1], the Ki is 0.0617 µM. On to `Cc1ccc(S(=O)(=O)N(CC(=O)NCc2ccc(Cl)cc2)c2cccnc2C)cc1`, for which the values for the Ki in test [1] and in test [2] were 0.676 µM and 0.2 µM, respectively. With `CNS(=O)(=O)c1cc(CCNC(=O)CN(c2ccccc2C)S(=O)(=O)c2ccc(C)cc2)ccc1O`, the Ki in test [1] is 0.00372 µM. Regarding `Cc1ccc(S(=O)(=O)N(CC(=O)NCc2ccc(Cl)cc2)c2ccc(C)nc2)cc1`, the values for the Ki in test [1] and in test [2] were over 1.45 µM and over 1 µM, respectively. On to `Cc1ccc(S(=O)(=O)N(CC(=O)NCc2ccc(Cl)cc2)c2cccnc2)cc1`, for which the Ki in test [1] is over 1.45 µM; in test [2] it was over 1 µM. On to `CCc1ccccc1N(CC(=O)NCCc1ccc(OC)c(OC)c1)S(=O)(=O)c1ccc(C#N)cc1`, for which the inhibition constant Ki in test [1] is 0.0316 µM.

With `CCc1ccccc1N(CC(=O)NCCc1ccc(OC)c(OC)c1)S(=O)(=O)c1ccc(Br)cc1`, the Ki in test [1] is 0.0288 µM. Take `Cc1ccc(S(=O)(=O)N(CC(=O)NCc2ccc(Cl)cc2)c2ncccc2C)cc1`: the Ki is over 1.45 µM in test [1] and 0.794 µM in test [2]. Take `CCc1ccccc1N(CC(=O)NCc1ccc(OC)c(OC)c1)S(=O)(=O)c1ccc(C)cc1`: the Ki in test [1] was 0.282 µM; in test [2], 0.0251 µM.

Take `Cc1ccc(S(=O)(=O)N(CC(=O)NCCc2ccc(NS(C)(=O)=O)cc2)c2ccccc2C)cc1`: in test [1], the Ki is 0.0891 µM. Regarding `Cc1ccc(S(=O)(=O)N(CC(=O)NCCc2ccccc2)c2ccccc2C)cc1`, in test [1], the Ki was 1.35 µM. Regarding `COc1ccc(CCNC(=O)CN(c2ccccc2)S(=O)(=O)c2ccc(C)cc2)cc1OC`, in test [1], the Ki is 0.589 µM. Consider `CCc1ccccc1N(CC(=O)NCc1ccc(OC)cc1)S(=O)(=O)c1ccc(C)cc1`, for which the Ki in test [1] is 0.0355 µM; in test [2], 0.0251 µM. With `COc1ccc(CCNC(=O)CN(c2cccc(C)c2)S(=O)(=O)c2ccc(C)cc2)cc1OC`, in test [1], the Ki was 0.0617 µM. `Cc1ccc(S(=O)(=O)N(CC(=O)NCc2ccc(Cl)cc2)c2ccc(C)cn2)cc1`: the figures for the inhibition constant (Ki) in test [1] and in test [2] were over 1.45 µM and over 1 µM, respectively. `Cc1ccc(S(=O)(=O)N(CC(=O)NCc2ccc(Cl)cc2)c2ccccn2)cc1`: the Ki is over 1.45 µM in test [1] and over 1 µM in test [2].
